Source: PubChem
Rows were chosen to be rich in hits. Some 2% of all compounds tested hit in one or more screens of this group.
HIF activator: HIF pathway transcriptional activation; U2OS HRE-luciferase reporter, luminescence; normalized: DMSO 0%, desferrioxamine 100%; activation, % at 7.5 µM (by protocol); 0.32% of 300,000 active; AID 1910;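 active = mean activation of at least 10% of the iron chelator positive control signal, with at least half of replicates also reaching 10%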
TROY signal inh: TROY signaling inhibition | Q293 LMP1-TROYcd NF-kB luciferase reporter, 4 h | inhibition, % at 10 µM | 0.98% of 360,000 active;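 active = compounds whose plate-normalised and pattern-corrected inhibition of the luciferase reporter signal at the single screening dose is 50% or more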
EBV LMP1 NFkB: inhibitors of Epstein-Barr LMP1-induced NF-kappaB reporter; 0.69% of 350,000 active; inhibition, % at 12.5 µM; LMP1-induced NF-kappaB luciferase reporter cells, luminescence; in the data active = inhibition above about 41%
NR2E3 ag-1: human photoreceptor-specific nuclear receptor agonism | CHO-S Gal4-NCOR/VP16-NR2E3 two-hybrid, luciferase | Q9Y5X4 | inhibition of corepressor binding, % at 3.98 µM | AID 602229 | 0.35% of 360,000 active;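 active = inhibition above the mean of all tested compounds plus 3 SD, cut at about 70% in these data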;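 also: higher means lower luciferase signal from less NR2E3 corepressor binding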
Target sequence (Q9Y5X4 whole entry, looked up, the tested form may be a part): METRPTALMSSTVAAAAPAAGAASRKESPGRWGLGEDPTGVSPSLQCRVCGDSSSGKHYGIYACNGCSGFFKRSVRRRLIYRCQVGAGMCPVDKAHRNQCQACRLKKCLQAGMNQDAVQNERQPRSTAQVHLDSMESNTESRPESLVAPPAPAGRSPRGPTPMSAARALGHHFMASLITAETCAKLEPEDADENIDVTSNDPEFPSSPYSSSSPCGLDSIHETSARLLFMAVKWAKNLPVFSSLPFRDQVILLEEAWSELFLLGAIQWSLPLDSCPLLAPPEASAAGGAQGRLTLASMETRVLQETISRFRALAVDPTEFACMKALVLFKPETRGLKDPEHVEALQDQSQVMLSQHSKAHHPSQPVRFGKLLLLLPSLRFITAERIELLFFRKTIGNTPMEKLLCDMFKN
NR2E3 ag-2: agonists of human nuclear receptor NR2E3; Q9Y5X4; GST-NR2E3/biotin-RetCOR TR-FRET, 1536-well; inhibition of corepressor binding, % at 4.78 µM; 0.12% of 320,000 active;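 active = percent inhibition above the cutoff of mean plus 3 SD of all tested compounds, set per screening campaign, cut at about 20% in these data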
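Assay system: NR2E3–RetCOR corepressor complex. Quantity: 1.35 nM GST-NR2E3. Buffer or medium: pH 7.5 Tris-based buffer. Reagent: biotinylated RetCOR corepressor at 7 nM final. Schedule: 5 h at 4 °C. Detection: TR-FRET, emission read at 617 and 671 nm. Replicates: one well per compound, singlicate testing.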
Each line names hits and unclear results; the compound was inactive in the other large screens.

CSCCC(c1nnnn1Cc1ccccc1)N1CCC(n2c(=O)[nH]c3ccccc32)CC1 (configuration not stated)	none (no result: HIF activator, EBV LMP1 NFkB, NR2E3 ag-2)
COC(=O)C1=C(c2ccc3ccccc3c2)C[C@@H]2CC[C@H]1N2C(=O)N1CCCC1	none (no result: HIF activator)
C[C@H]1CCC/C=C/C2C[C@H](O)CC2[C@H](O)/C=C/C(=O)O1 (some centres not stated)	NR2E3 ag-1 96
COC(=O)C1=C(c2ccc(-c3ccccc3)c(F)c2)C[C@@H]2CC[C@H]1N2C(=O)N1CCC(C)CC1	EBV LMP1 NFkB 45 (no result: HIF activator)
O=C(Nc1cc(Cl)cc(Cl)c1)N1Cc2ccccc2-n2nncc2C1	none (no result: HIF activator, NR2E3 ag-2)
C=C(C)C(Cc1c(OC)ccc(C(=O)/C=C/c2ccc(O)cc2)c1O)OO (configuration not stated)	none (no result: HIF activator, NR2E3 ag-2)
Nc1c(C(=O)OCC2CCCO2)c2nc3ccccc3nc2n1Cc1cccs1 (configuration not stated)	TROY signal inh 68
COC(=O)C1=C(c2ccc(-c3ccccc3)c(F)c2)C[C@@H]2CC[C@H]1N2C(=O)N1CCC(O)CC1	none (no result: HIF activator)
Cc1nc2ccccc2n1C1CCN(Cc2nnnn2CCc2ccccc2)CC1	EBV LMP1 NFkB 47
C[C@]12CCC3C(CC[C@H]4C[C@@H](O)CC[C@]34C)[C@H]1C=CC2=O (some centres not stated)	none (no result: HIF activator, NR2E3 ag-2)
COC1C(O)C(C)OC(OC2CCC3(C)C(CCC4C3C(O)CC3(C)C(C5=CC(=O)OC5)CCC43O)C2)C1O (configuration not stated)	TROY signal inh 55, EBV LMP1 NFkB 57 (no result: HIF activator, NR2E3 ag-2)
CC12CC[C@H]3[C@@H](CCC4(O)C[C@H](O)CCC34/C=N/NC(=O)Cc3ccccc3)C1(O)CCC2C1=CC(=O)OC1 (some centres not stated)	none
O=c1[nH]c2ccccc2n1C1CCN(C(CCc2ccccc2)c2nnnn2Cc2ccccc2)CC1 (configuration not stated)	TROY signal inh 71 (no result: HIF activator, EBV LMP1 NFkB, NR2E3 ag-2)
CCN(CCCl)c1cc(CN(C)C)cc(NC(=O)c2ccc(C(=O)Nc3cc(CN(C)C)cc(N(CC)CCCl)c3)cc2)c1	TROY signal inh 54, EBV LMP1 NFkB 87 (no result: HIF activator, NR2E3 ag-2)
O=c1[nH]c2ccccc2n1C1CCN(C(c2ccccc2OC(F)(F)F)c2nnnn2Cc2ccccc2)CC1 (configuration not stated)	TROY signal inh 61 (no result: HIF activator, EBV LMP1 NFkB, NR2E3 ag-2)
COC(=O)C1=C(c2ccc(F)cc2F)C[C@@H]2CC[C@H]1N2C(=O)NCc1ccc(C(F)(F)F)cc1	none (no result: HIF activator)
COCCNC(=O)c1c(N)n(CCC(C)C)c2nc3ccccc3nc12	TROY signal inh 73
CC(=O)N(C)C1=Nc2ccc(Cl)cc2C(c2ccccc2)=[N+]([O-])C1	EBV LMP1 NFkB 70 (no result: HIF activator, NR2E3 ag-2)
Cc1ccccc1[N+](=O)[O-]	none (no result: HIF activator)
CCOC(=O)[C@]12Cc3c(cc(OC)c(OC)c3OC)[C@H]1N(C1CCCCC1)C(=O)c1ccccc12	none (no result: HIF activator, EBV LMP1 NFkB, NR2E3 ag-2)
CC(C)CCn1c(N)c(C(=O)NCc2cccs2)c2nc3ccccc3nc21	TROY signal inh 68
COC(=O)C1=C(c2ccc3ccccc3c2)C[C@@H]2CC[C@H]1N2C(=O)NC1CCCCC1	none (no result: HIF activator)
COC(=O)C1=C(c2ccc3ccccc3c2)C[C@@H]2CC[C@H]1N2C(=O)N1CCC(O)CC1	EBV LMP1 NFkB 85 (no result: HIF activator)
CCOC(=O)c1ccc(NC(=O)N2C[C@@H]3C[C@@H](C2)c2cccc(=O)n2C3)cc1	none
Fc1ccc(N2Cc3ccccc3-n3nncc3C2)cc1	none (no result: HIF activator, EBV LMP1 NFkB, NR2E3 ag-2)
C[C@H]1CCC[C@@H](O)CCC/C=C/c2cc(O)cc(O)c2C(=O)O1	none
CCCCNC(=O)c1c(N)n(CCCOC)c2nc3ccccc3nc12	none
O=C(Nc1ccc(F)c([N+](=O)[O-])c1)N1C[C@H]2C[C@@H](C1)c1cccc(=O)n1C2	none
NC(=Nc1ccccc1)NN=Cc1c[nH]c2ccccc12	none (no result: HIF activator, NR2E3 ag-2)
O=c1[nH]c2ccccc2n1C1CCN(C(CCc2ccccc2)c2nnnn2C2CCCCC2)CC1 (configuration not stated)	TROY signal inh 53 (no result: HIF activator, EBV LMP1 NFkB, NR2E3 ag-2)
O=C(Nc1ccc(OC(=O)N2CCCCC2)cc1)N1CCOCC1	TROY signal inh 85
CSCCC(c1nnnn1C1CCCCC1)N1CCC(n2c(=O)[nH]c3ccccc32)CC1 (configuration not stated)	none (no result: HIF activator, EBV LMP1 NFkB, NR2E3 ag-2)
Cc1cc([N+](=O)[O-])c2ccccc2[n+]1[O-]	EBV LMP1 NFkB 90
